Assay results as given in ChEMBL document CHEMBL1123634, “Design, synthesis, and testing of potential antisickling agents. 10. (2,2-Dimethylchroman-6-yl)alkanoic acids” (1987).

What was measured:
Type in all cases: functional
Homo sapiens [1] = organism: Homo sapiens; experiment: Antigelling activity expressed as ratio of soluble sickle hemoglobin (HbS) of compound (g/dL) and that of control at 40 mM concentration
Outline: (§1)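 Hofrichter-type solubility assay: HbS (final around 24 g/100 mL) incubated with drug at 5, 10, 20 and 40 mM, dithionite as deoxygenant. Drugs taken up as sodium salts (2 equiv NaHCO3) in 0.15 M phosphate buffer pH 7.4, 0.18 M stock, some with N-methylpiperazine added for solubility. Each spin run includes a no-drug dHbS control and a 40 mM phenylalanine control. Ratio is soluble HbS with drug (g/dL) over soluble HbS control (g/dL). Values are averages of duplicate runs.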

Homo sapiens [2] = organism: Homo sapiens; experiment: Antigelling activity expressed as ratio of soluble sickle hemoglobin (HbS) of compound (g/dL) and that of control at 10 mM concentration; outline: as §1
Homo sapiens [3] = organism: Homo sapiens; experiment: Antigelling activity expressed as ratio of soluble sickle hemoglobin (HbS) of compound (g/dL) and that of control at 5 mM concentration; outline: as §1
Homo sapiens [4] = organism: Homo sapiens; experiment: Antigelling activity expressed as ratio of soluble sickle hemoglobin (HbS) of compound (g/dL) and that of control at 20 mM concentration; outline: as §1
Homo sapiens [5] = organism: Homo sapiens; experiment: Antigelling activity expressed as ratio of soluble sickle hemoglobin (HbS) of compound (g/dL) and that of control at 5 mM concentration.; outline: as §1
Homo sapiens [6] = organism: Homo sapiens; experiment: Antigelling activity expressed as ratio of soluble sickle hemoglobin (HbS) of compound (g/dL) and that of control at 10 mM concentration.; outline: as §1
Homo sapiens [7] = organism: Homo sapiens; experiment: Antigelling activity expressed as ratio of soluble sickle hemoglobin (HbS) of compound (g/dL) and that of control at 40 mM concentration.; outline: as §1
Homo sapiens [8] = organism: Homo sapiens; experiment: Antigelling activity expressed as ratio of soluble sickle hemoglobin (HbS) of compound (g/dL) and that of control at 20 mM concentration.; outline: as §1

`CC1(C)CCc2cc(CCCC(=O)O)ccc2O1` showed an Activity (Homo sapiens [1]) of 1.299, an Activity (Homo sapiens [2]) of 1.086 and an Activity (Homo sapiens [3]) of 1.052. It also gave an Activity (Homo sapiens [4]) of 1.144.

For `CC1(C)CCc2cc(CCC(=O)O)ccc2O1`, the Activity (Homo sapiens [1]) was 1.297, the Activity (Homo sapiens [5]) was 1.045 and the Activity (Homo sapiens [2]) was 1.077. For the same molecule, the Activity (Homo sapiens [4]) was 1.164.

`CC(C(=O)O)c1ccc2c(c1)CCC(C)(C)O2` (configuration not stated) was tested, and the Activity (Homo sapiens [1]) was 1.21, the Activity (Homo sapiens [5]) was 1.011 and the Activity (Homo sapiens [2]) was 1.028. It also gave an Activity (Homo sapiens [4]) of 1.095.

`Cc1ccc(C)c(OCCCC(C)(C)C(=O)O)c1` [GEMFIBROZIL] gave an Activity (Homo sapiens [1]) of 1.234, an Activity (Homo sapiens [3]) of 1.04 and an Activity (Homo sapiens [6]) of 1.073. The Activity (Homo sapiens [4]) was 1.117.

In the case of `CC1(C)CCc2cc(C(=O)O)ccc2O1`, the Activity (Homo sapiens [2]) is reported as 1.043, the Activity (Homo sapiens [3]) is reported as 1.044 and the Activity (Homo sapiens [7]) is reported as 1.226. The Activity (Homo sapiens [4]) was 1.108.

Work on `CC(C)(Oc1ccc(Cl)cc1)C(=O)O` [CLOFIBRIC ACID] yielded an Activity (Homo sapiens [5]) of 1.018, an Activity (Homo sapiens [2]) of 1.064 and an Activity (Homo sapiens [7]) of 1.302. The Activity (Homo sapiens [4]) was 1.155.

For `N[C@@H](Cc1ccccc1)C(=O)O` [PHENYLALANINE], the Activity (Homo sapiens [1]) was 1.178, the Activity (Homo sapiens [3]) was 1.036 and the Activity (Homo sapiens [6]) was 1.048. The Activity (Homo sapiens [8]) was 1.093.

Molecule `CC(=O)OC(C/C(C)=C/C(=O)O)c1ccc2c(c1)CCC(C)(C)O2` (configuration not stated) has an Activity (Homo sapiens [1]) of 1.188, an Activity (Homo sapiens [5]) of 1.01 and an Activity (Homo sapiens [2]) of 1.03. For the same molecule, the Activity (Homo sapiens [8]) was 1.085.
